Data set [1] concerns Staphylococcus aureus. Nature of the data set: Antibacterial activity against Staphylococcus aureus NCTC 4163 assessed as bacterial growth inhibition measured after 18 hrs by two-fold serial microdilution method. In kind it is functional. In a few lines:
(§1)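 Two-fold serial broth microdilution in MH II medium following modified CLSI procedures. Compounds were dissolved in DMSO and diluted in medium to at most 1% solvent, tested from 0.03125 to 512 μg/ml. Final inoculum 10^6 CFU/ml. MIC was taken as the lowest concentration with no visible growth after 18 h at 35 °C.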
In general terms: Dilution methods test growth across graded concentrations, often in twofold steps.

For data set [2], the system named is Mycobacterium tuberculosis. Nature of the data set: Antitubercular activity against Mycobacterium tuberculosis H37Rv ATCC 25618 assessed as fractional inhibitory concentration index incubated for 14 days in presence of 1/2 x MIC ethambutol by MABA method. The format is functional. The settings on record: time 14 day. In short, it runs like this:
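Interaction analysis in Middlebrook 7H9 with 10% OADC. Combination MICs came from mixing the derivative (1 to 1/32 MIC) with the reference drug at 1/2 MIC, and the reverse, after 14 days at 37 °C with McFarland 1 inoculum. FICI was calculated from the combination MIC values and the MICs alone.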
(In general: The colour change of resazurin is a common sign of viable cells or microbes.)

The test system of data set [3] is Mycobacterium tuberculosis. Nature of the data set: Antitubercular activity against Mycobacterium tuberculosis Spec.192 assessed as ethambutol MIC incubated for 14 days in presence of ethambutol by MABA method. The settings on record: Mycobacterium tuberculosis, 192, 336 h; time 14 day. The format is functional. In a few lines: (§2)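 In Middlebrook 7H9 with 10% OADC, the reference drug (INH, RMP, SM or EMB) at 1 to 1/32 of its MIC alone was mixed with the test derivative fixed at 1/2 its MIC. 4 ml samples were inoculated with McFarland 1 suspension and incubated 14 days at 37 °C. MIC is the lowest drug concentration in combination that inhibited growth.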

Data set [4] relates to Pseudomonas aeruginosa. Nature of the data set: Antibacterial activity against Pseudomonas aeruginosa PAO1 assessed as bacterial growth inhibition measured after 18 hrs by two-fold serial microdilution method. In kind it is functional. In short, it runs like this:
as §1

For data set [5], the system named is Staphylococcus epidermidis. Put plainly: Antibacterial activity against Staphylococcus epidermidis ATCC 12228 assessed as bacterial growth inhibition measured after 18 hrs by two-fold serial microdilution method. The format is functional. In short, it runs like this: as §1
Data set [6] concerns Mycobacterium tuberculosis. Nature of the data set: Potentiation of rifampicin-induced antimycobacterial activity against Mycobacterium tuberculosis Spec.192 assessed as fold decrease in rifampicin MIC at 1/2X MIC incubated for 14 days in presence of rifampicin by MABA method. The settings on record: time 14 day. In kind it is functional. In short, it runs like this:
(§3)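 Combination assay in Middlebrook 7H9 broth with 10% OADC. The reference drug (INH, RMP, SM or EMB) was varied from 1 to 1/32 of its MIC, and the test derivative was fixed at 1/2 its own MIC. Single-agent MICs were determined first by MABA. Inoculum was 1 McFarland, with 14 days of incubation at 37 °C. The endpoint was the lowest reference-drug concentration that inhibited growth.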

Data set [7] has as its system V79. Put plainly: Cytotoxicity against Chinese Hamster V79 cells assessed as reduction in cell viability at 100 uM measured after 72 hrs by MTT assay. The format is cell-based, Cricetulus griseus. Conditions: v79, 72 h. In short, it runs like this: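 MTT viability assay on cells grown in DMEM with 10% heat-inactivated FBS, penicillin/streptomycin and 20 mM HEPES at 37 °C/5% CO2. Cells were seeded at 1×10^4 per well and allowed to adhere for 24 h, then the medium was refreshed. Compounds were added at 20–140 μM for 72 h at 37 °C, followed by MTT (0.5 mg/mL in serum-free medium) for 4 h. Untreated cells served as control. IC50 is the concentration giving 50% growth inhibition versus control.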

In data set [8] the test system is Mycobacterium tuberculosis. Put plainly: Potentiation of ethambutol-induced antimycobacterial activity against Mycobacterium tuberculosis H37Rv ATCC 25618 assessed as fold decrease in ethambutol MIC at 1/2X MIC incubated for 14 days in presence of ethambutol by MABA method. In kind it is functional. Conditions: time 14 day. In a few lines: as §3
The subject of data set [9] is Staphylococcus epidermidis. Nature of the data set: Antibacterial activity against Staphylococcus epidermidis ATCC 35984/RP62A assessed as bacterial growth inhibition measured after 18 hrs by two-fold serial microdilution method. In kind it is functional. In a few lines: as §1
Data set [10] concerns Mycobacterium tuberculosis. Put plainly: Potentiation of rifampicin-induced antimycobacterial activity against Mycobacterium tuberculosis H37Rv ATCC 25618 assessed as fold decrease in rifampicin MIC at 1/2X MIC incubated for 14 days in presence of rifampicin by MABA method. The format is functional. The settings on record: time 14 day. In short, it runs like this: as §3
In data set [11] the test system is Mycobacterium tuberculosis. Nature of the data set: Antitubercular activity against Mycobacterium tuberculosis H37Rv ATCC 25618 assessed as ethambutol MIC incubated for 14 days in presence of ethambutol by MABA method. In kind it is functional. The settings on record: H37Rv ATCC 25618, 336 h, time 14 day. In short, it runs like this:
as §2

Data set [12] relates to Mycobacterium tuberculosis. Put plainly: Antitubercular activity against Mycobacterium tuberculosis Spec.192 assessed as reduction in bacterial growth incubated for 14 days in presence of 1/2 x MIC rifampicin by MABA method. The format is functional. Conditions: Mycobacterium tuberculosis, 192, 336 h; time 14 day. In short, it runs like this: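 Checkerboard-type combination in Middlebrook 7H9 with 10% OADC. The test derivative at 1 to 1/32 of its MIC alone was mixed with the reference drug fixed at 1/2 its MIC. 4 ml samples were inoculated with McFarland 1 suspension and incubated 14 days at 37 °C. MIC is the lowest derivative concentration in combination that inhibited growth in liquid medium.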

Data set [13] deals with A549. Put plainly: Cytotoxicity against human A549 cells assessed as LDH release at 100 uM incubated for 72 hrs by LDH assay. In kind it is cell-based. The settings on record: a549, 72 h. In short, it runs like this: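 LDH release measured with a kit after 72 h exposure to 100 μM compound. Cells were seeded at 1×10^4 per well in DMEM or EMEM with 2% FBS. Absorbance was read at 490 nm. Release (%) = (A sample − A low control)/(A high control − A low control) × 100, with the Triton X-100 (1%) control taken as 100% release. Values are mean ± SD of three independent experiments run in triplicate.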

Data set [14] relates to Mycobacterium tuberculosis. Nature of the data set: Potentiation of ethambutol-induced antimycobacterial activity against Mycobacterium tuberculosis Spec.192 assessed as fold decrease in ethambutol MIC at 1/2X MIC incubated for 14 days in presence of ethambutol by MABA method. The format is functional. Conditions: time 14 day. In short, it runs like this: as §3

In brackets after ≈: the same amount, converted by molar mass.

In general, MIC refers to the least concentration at which growth counts as inhibited. For `COc1ccc(-n2nnnc2Nc2cccc(Br)c2)cc1`, the minimal inhibitory concentration (MIC) in [1] is > 256 µg/mL; in data set [3], 1 µg/mL; in data set [4], > 256 µg/mL; in data set [5] it was > 256 µg/mL; in data set [9], > 256 µg/mL; in data set [11] it was 1 µg/mL. In addition, the MIC in data set [12] was determined as 0.5 µg/mL. In addition, the “fractional inhibitory concentration index (FICI)” value in data set [2] was determined as 0.75. Moreover, the “fold change (FC)” value in [6], in [8], in [10] and in data set [14] was 2 in each case. Moreover, the Activity result in data set [7] and in [13] was “Non-Toxic” throughout.
Turning to `COc1ccc(-n2nnnc2Nc2ccc(Br)cc2)cc1`, the MIC is > 256 µg/mL in data set [1]; 1 µg/mL in data set [3]; > 256 µg/mL in data set [4]; 256 µg/mL (≈ 739 µM) in data set [5]; > 256 µg/mL in data set [9]; 1 µg/mL in [11]. For the same molecule, the MIC in data set [12] was determined as 0.5 µg/mL. For the same molecule, the “fractional inhibitory concentration index (FICI)” value in [2] was found to be 0.625. The Activity entry in data set [7] and in [13] was “Non-Toxic” in each case.

The values are drawn from ChEMBL document CHEMBL4680121, “Development of (4-methoxyphenyl)-1H-tetrazol-5-amine regioisomers as a new class of selective antitubercular agents” (Eur J Med Chem, 2020).
